Measured values reported in ChEMBL document CHEMBL1154833, “Curcuminoid analogs with potent activity against Trypanosoma and Leishmania species” (Eur J Med Chem, 2010).

How the values were obtained:
Leishmania major = assay: Antileishmanial activity against Leishmania major Friedlin promastigotes after 48 hrs by alamar blue assay; format: functional, organism-based
Outline: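 L. major Friedlin promastigotes grown in HOMEM with 10% FBS at 25 °C. Alamar Blue fluorescence assay in 96-well plates. 3–6 independent experiments unless noted.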

[1] = tested on: Trypanosoma brucei brucei; assay: Antitrypanosomal activity against Trypanosoma brucei brucei 427 after 48 hrs by alamar blue assay; format: functional, organism-based
HEK293 = assay: Cytotoxicity against HEK293 cells after 16 hrs by alamar blue assay; format: cell-based, Homo sapiens
Outline: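 HEK293T cells grown in DMEM-based medium with 10% newborn bovine serum at 37 °C, 5% CO2. Doubling dilutions of compound added for 16 h, then resazurin added. Fluorescence read at emission 590 nm after a further 24 h.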

Leishmania mexicana = assay: Antileishmanial activity against Leishmania mexicana MNYC/BZ/62/M379 amastigotes after 48 hrs by alamar blue assay; format: functional, organism-based
Outline: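 Axenic L. mexicana MNYC/BZ/62/M379 amastigotes kept at 33 °C under CO2 in Schneider's Drosophila medium with 20% FBS and 0.3% gentamycin. Alamar Blue fluorescence read-out.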

[2] = tested on: Trypanosoma brucei brucei; assay: Antitrypanosomal activity against diminazene-resistant Trypanosoma brucei brucei deltaTbat1-KO after 48 hrs by alamar blue assay; format: functional, organism-based
[3] = tested on: Trypanosoma brucei brucei; assay: Antitrypanosomal activity against multidrug-resistant Trypanosoma brucei brucei B48 after 48 hrs by alamar blue assay; format: functional, organism-based; settings: B48, 48 h
Trypanosoma evansi = assay: Antitrypanosomal activity against Trypanosoma evansi ITMAV170475 after 48 hrs by alamar blue assay; format: functional, organism-based; settings: ITMAV170475, 48 h
Outline: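 Culture-adapted T. evansi ITMAV170475 seeded at 1.5 ×10⁵ trypanosomes/ml in HMI9/20% FBS. Exposed to compound for 48 h, then incubated with Alamar Blue for 24 h, all at 37 °C under CO2. Assay validated against hemocytometer cell counts. EC50 from a variable-slope sigmoid fit.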

[4] = Leishmania major, Friedlin, 48 h, read-out: EC50
[5] = Trypanosoma brucei, 427, 48 h, read-out: EC50
[6] = Homo sapiens, HEK293, 16 h, read-out: EC50
[7] = Leishmania mexicana, MNYC/BZ/62/M379, 48 h, read-out: EC50

Row | Structure (SMILES) | EC50 (Leishmania major; [4]) [µM] | EC50 [1, 5] [µM] | EC50 (HEK293; [6]) [µM] | EC50 (Leishmania mexicana; [7]) [µM] | EC50 [2] [µM] | EC50 [3] [µM] | EC50 (Trypanosoma evansi) [µM] | EC50 (Leishmania major) | EC50 [1] | EC50 (HEK293; hek293) | EC50 (Leishmania mexicana)
1 | COc1cc(CCC(=O)CC(=O)CCc2ccc(O)c(OC)c2)ccc1O [TETRAHYDROCURCUMIN] | 90 | 21 | 120 | 43 | 37 | 12 | – | – | – | – | –
2 | COc1cc(CCC(=O)CC(O)CCc2ccc(O)c(OC)c2)ccc1O (configuration not stated) [HEXAHYDROCURCUMIN] | > 100 | 17 | 370 | > 100 | 38 | 5.9 | – | – | – | – | –
3 | COc1cc(/C=C/C(=O)CC(=O)/C=C/c2ccc(OC(=O)c3ccccc3)c(OC)c2)ccc1O | 9.3 | 3.1 | 94 | 76 | 3.8 | 2.1 | 1.5 | – | – | – | –
4 | N=C(N)c1ccc(/N=N/Nc2ccc(C(=N)N)cc2)cc1 [DIMINAZENE] | – | 0.12 | – | – | 2.4 | 1 | 0.018 | – | – | – | –
5 | CCCCCOc1ccc(CC/C=C/C(=O)CCc2ccc(OCCCCC)c(OC)c2)cc1OC | 6.6 | 1.1 | 43 | 53 | 1.2 | 1.8 | – | – | – | – | –
6 | COc1cc(CCC(=O)CC(=O)CCc2ccc(O)c(O)c2)ccc1O | 11 | 0.5 | 130 | 16 | 0.52 | 0.43 | – | – | – | – | –
7 | O=C(CCc1ccc(O)c(O)c1)CC(=O)CCc1ccc(O)c(O)c1 [DIDEMETHYLTETRAHYDROCURCUMIN] | > 100 | 1.9 | 150 | 53 | 1.5 | 1.7 | – | – | – | – | –
8 | COc1cc(CC/C=C/C(=O)CCc2ccc(OC(C)=O)c(OC)c2)ccc1OC(C)=O | 7.8 | 0.052 | 30 | 35 | 0.042 | 0.021 | – | – | – | – | –
9 | COc1cc(/C=C/C(=O)CC(=O)/C=C/c2ccc(OC(=O)c3ccccc3)cc2)ccc1OC(=O)c1ccccc1 | – | – | – | – | – | – | – | ND(Insoluble) | ND(Insoluble) | ND(Insoluble) | ND(Insoluble)
10 | COc1cc(/C=C/C(=O)CC(=O)/C=C/c2ccc(OC(C)=O)c(OC)c2)ccc1OC(C)=O | 73 | 1.6 | 80 | 34 | 2.2 | 1.2 | – | – | – | – | –
11 | COc1cc(/C=C/C=C/C(=O)CCc2ccc(O)c(OC)c2)ccc1O | 30 | 4.1 | 76 | 22 | 9.7 | 2.2 | – | – | – | – | –
12 | COc1ccc(/C=C/C(=O)CC(=O)/C=C/c2ccc(O)c(OC)c2)cc1 | 23 | 1.7 | 79 | 38 | 2 | 2.1 | – | – | – | – | –
13 | COc1cc(/C=C/C(=O)CC(=O)/C=C/c2ccc(OC(=O)c3ccccc3)c(OC)c2)ccc1OC(=O)c1ccccc1 | – | – | – | – | – | – | – | ND(Insoluble) | ND(Insoluble) | ND(Insoluble) | ND(Insoluble)
14 | COc1ccc(CCC(=O)CC(O)CCc2ccc(OC)c(OC)c2)cc1OC (configuration not stated) | 41 | – | 370 | > 100 | – | – | – | – | – | – | –
15 | COc1cc(/C=C/C(=O)CC(=O)/C=C/c2ccc(OCC=C(C)C)c(OC)c2)ccc1O | 7.6 | 1.4 | > 500 | 21 | 1.7 | 2 | – | – | – | – | –
16 | N=C(N)c1ccc(OCCCCCOc2ccc(C(=N)N)cc2)cc1 [PENTAMIDINE] | 3.8 | – | – | 16 | – | 0.67 | – | – | – | – | –
17 | O=C(/C=C/c1ccc(O)cc1)CC(=O)/C=C/c1ccc(OC(=O)c2ccccc2)cc1 | 60 | 4.1 | 270 | > 100 | 10 | 12 | – | – | – | – | –
18 | COc1cc(/C=C/C(=O)CC(=O)/C=C/c2ccc(OCCO)c(OC)c2)ccc1OCCO | 33 | 1.8 | 20 | 37 | 2.3 | 1.6 | – | – | – | – | –
19 | COc1cc(CCC(O)CC(O)CCc2ccc(O)c(OC)c2)ccc1O (configuration not stated) [OCTAHYDROCURCUMIN] | > 100 | 78 | – | > 100 | 61 | > 100 | – | – | – | – | –
